Source: ChEMBL document CHEMBL1143412, “RSV604, a novel inhibitor of respiratory syncytial virus replication” (Antimicrob Agents Chemother, 2007)

Legend:
[1] = test system: Respiratory syncytial virus; assay: Antiviral activity against plaque picked A-33903-resistant RSV RSS from passage 2 in human Hep2 cells by plaque reduction assay; assay type: functional, organism-based; details: HEp-2
In short: (§1)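 HEp-2 monolayers in six-well plates infected with 0.2 ml of 500 PFU/ml virus. After 2 h, overlaid with DMEM, 2% FBS, 0.6% agarose plus compound dilution series. Incubated 5 days, formaldehyde-fixed, plaques stained with methylene blue or immunostained and counted. Activity expressed as percent of plaques in untreated infected wells.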

[2] = Cytotoxicity against RSV RSS infected human Hep2 cells after 6 days by XTT assay; assay type: cell-based, HEp-2
[3] = test system: Respiratory syncytial virus; assay: Antiviral activity against RSV RSS infected human Hep2 cells after 5 days by plaque reduction assay; assay type: functional, organism-based; details: HEp-2, 120 h; in short: as §1
[4] = test system: Respiratory syncytial virus; assay: Antiviral activity against DMSO-passaged wild type RSV RSS infected human Hep2 cells by plaque reduction assay; assay type: functional, organism-based; details: HEp-2; in short: as §1
[5] = Cytotoxicity against RSV RSS infected human Hep2 cells up to 50 uM after 6 days by XTT assay; assay type: cell-based; details: hep-2, 144 h
In short: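 Uninfected cell-control plates run in parallel with the RSV XTT assay. HEp-2 cells at 4 × 10³ per well in DMEM/10% FBS, serial compound dilutions with 0.5% DMSO, 6 days. Viability by XTT. CC50 is the concentration giving 50% compound-induced cell death.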

[6] = test system: Respiratory syncytial virus; assay: Drug resistance, ratio of EC50 for plaque picked RSV604-resistant RSV RSS from passage 2 to EC50 for DMSO-passaged wild type RSV RSS; assay type: functional
[7] = test system: Respiratory syncytial virus; assay: Antiviral activity against RSV RSS infected human Hep2 cells assessed as reduction of viral antigen synthesis after 3 days by ELISA; assay type: functional, organism-based; details: HEp-2, 72 h
In short: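 HEp-2 cells seeded at 5 × 10³ per well in DMEM/10% FBS for 24 h, infected with RSV RSS at MOI about 0.02, serial compound dilutions for 3 days. Cells fixed and permeabilised in methanol-acetone, blocked in milk-Tween. Probed with mouse anti-RSV monoclonal then HRP anti-mouse. Developed with o-phenylenediamine/H2O2, absorbance […].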

[8] = test system: Respiratory syncytial virus; assay: Antiviral activity against RSV RSS infected human Hep2 cells assessed as inhibition of virus-induced cell death after 6 days by XTT assay; assay type: functional, organism-based; details: HEp-2, 144 h
In short: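 HEp-2 cells seeded at 4 × 10³ per well in DMEM with 10% FBS, infected next day with RSV RSS dosed to give about 80% cytopathic effect by day 6. Serial compound dilutions (top 10 μM, 0.5% DMSO) present throughout. Viability read by XTT reduction after 6 days. EC50 taken as 50% reduction in virus-induced cell death.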

[9] = Therapeutic index, CC50 for human Hep2 cells to EC50 for RSV RSS; assay type: cell-based, HEp-2; details: read-out: Ratio CC50/EC50
In short: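 Ratio of CC50 from uninfected HEp-2 XTT control plates to EC50 from RSV RSS-infected XTT plates, both read after 6 days.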

[10] = test system: Respiratory syncytial virus; assay: Antiviral activity against plaque picked RSV604-resistant RSV RSS from passage 2 in human Hep2 cells by plaque reduction assay; assay type: functional, organism-based; details: HEp-2; in short: as §1
[11] = test system: Respiratory syncytial virus; assay: Antiviral activity against RSV A2 infected human Hep2 cells after 5 days by plaque reduction assay; assay type: functional, organism-based; details: A2, HEp-2, 120 h; in short: as §1
[12] = test system: Respiratory syncytial virus; assay: Antiviral activity against RSV B infected human Hep2 cells after 5 days by plaque reduction assay; assay type: functional, organism-based; details: HEp-2, 120 h; in short: as §1
[13] = test system: Respiratory syncytial virus; assay: Drug resistance, ratio of EC50 for plaque picked A-33903-resistant RSV RSS from passage 2 to EC50 for DMSO-passaged wild type RSV RSS; assay type: functional
[14] = test system: Respiratory syncytial virus; assay: Antiviral activity against RSV Long infected human Hep2 cells after 5 days by plaque reduction assay; assay type: functional, organism-based; details: HEp-2, 120 h; in short: as §1

Compound	EC50 [1] [nM]	CC50 at 144 h [2] [nM]	EC50 [3] [nM]	EC50 [4] [nM]	Activity [5]	fold change (FC) [6]	EC50 [7] [nM]	EC50 [8] [nM]	selectivity ratio [9]	EC50 [10] [nM]	EC50 [11] [nM]	EC50 [12] [nM]	fold change (FC) [13]	EC50 [14] [nM]
CC(=O)NC1N=C(c2ccccc2)c2ccccc2NC1=O (stereo unspecified)	27600	> 50000	9700	8100	Non-toxic	>12.3	10100	9600	> 5	> 100000	15100	3500	3.1	7200
COc1ccccc1C(=O)NC1N=C(c2ccccc2)c2ccccc2NC1=O (stereo unspecified)	–	> 50000	1400	–	–	–	1100	3000	> 16	–	1200	–	–	1200
COc1cc([N+](=O)[O-])ccc1C(=O)N[C@H]1N=C(c2ccccc2)c2ccccc2NC1=O	1300	> 50000	800	400	–	–	500	900	> 55	–	–	230	3.3	570
